Test results from ChEMBL document CHEMBL1649384, “Synthesis and antiproliferative activity of novel symmetrical alkylthio- and alkylseleno-imidocarbamates” (Eur J Med Chem, 2011).

Legend:
MCF7 = assay: Cytotoxicity against human MCF7 cells after 72 hrs by MTT assay; format: functional; conditions: MCF7, 72 h
Method in brief: (§1)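 Cells seeded per well: Hep-G2 1×10⁴, HT-29 4×10³, K-562 4×10³, MCF-7 1.2×10⁴, MCF-10A 7×10³, PC-3 2×10³. MCF-10A were grown in supplemented MEBM at 37 °C, 5% CO₂. Five concentrations were tested between 0.01 and 100, with 72 h exposure. Formazan was read by A590. GI₅₀ was taken relative to untreated controls, from at least three independent experiments.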

HT-29 [1] = assay: Cytotoxicity against human HT-29 cells after 72 hrs by MTT assay; format: functional; conditions: HT-29, 72 h; for CC50: read-out: LC50 (the source's name); method in brief: as §1
K562 = assay: Cytotoxicity against human K562 cells after 72 hrs by MTT assay; format: functional; conditions: K562, 72 h; for CC50: read-out: LC50 (the source's name); method in brief: as §1
HepG2 = assay: Cytotoxicity against human HepG2 cells after 72 hrs by MTT assay; format: functional; conditions: HepG2, 72 h; for CC50: read-out: LC50 (the source's name); method in brief: as §1
PC-3 [2] = assay: Cytotoxicity against human PC3 cells after 72 hrs by MTT assay; format: functional; conditions: PC-3, 72 h; for CC50: read-out: LC50 (the source's name); method in brief: as §1
[3] = Cytotoxicity against human MCF10A cells after 72 hrs by MTT assay; format: cell-based, MCF-10A; conditions: for GI50 at 72 h: MCF10A cells; for LC50 / TGI: mcf-10a, 72 h; method in brief: as §1
PC-3 [4] = assay: Cytotoxicity against human PC3 cells after 72 hrs by CV method; format: functional; conditions: PC-3, 72 h
Method in brief: (§2)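 Crystal violet check of the MTT data: eight concentrations between 0.01 and 100, with 72 h exposure. Cells were fixed in 4% formaldehyde for at least 20 min, then stained with 0.1% crystal violet for 30 min. GI₅₀ is the concentration halving growth relative to untreated controls.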

HT-29 [5] = assay: Cytotoxicity against human HT-29 cells after 72 hrs by CV method; format: functional; conditions: HT-29, 72 h; method in brief: as §2

| Structure (SMILES) | GI50 (MCF7) [nM] | LC50 (MCF7) [µM] | TGI (MCF7) [µM] | GI50 (HT-29 [1]) [nM] | TGI (HT-29 [1]) [µM] | CC50 (HT-29 [1]) [µM] | GI50 (K562) [µM] | TGI (K562) [µM] | CC50 (K562) [µM] | GI50 (HepG2) [µM] | TGI (HepG2) [µM] | CC50 (HepG2) [µM] | GI50 (PC-3 [2]) [µM] | TGI (PC-3 [2]) [µM] | CC50 (PC-3 [2]) [µM] | GI50 at 72 h [3] [µM] | LC50 [3] [µM] | TGI [3] [µM] | GI50 (PC-3 [4]) [µM] | GI50 (HT-29 [5]) [µM] |
| --- | --- | --- | --- | --- | --- | --- | --- | --- | --- | --- | --- | --- | --- | --- | --- | --- | --- | --- | --- | --- |
| C[Se]/C(=N\C(=O)c1csc([N+](=O)[O-])c1)NC(=O)c1csc([N+](=O)[O-])c1 | 0.76 | > 100 | 28.1 | 0.63 | > 100 | > 100 | 4.98 | > 100 | > 100 | 0.62 | 1.55 | 10 | 0.1 | 7.09 | > 100 | 1.95 | 7.53 | 4.74 | 0.11 | 7.1 |
| C[Se]/C(=N\C(=O)c1ccno1)NC(=O)c1ccno1 | 0.09 | > 100 | 57.5 | 0.79 | > 100 | > 100 | 0.87 | 45.6 | > 100 | 0.51 | 9.35 | > 100 | 0.09 | 39.3 | > 100 | 2.89 | 63.94 | 15.41 | 0.03 | 4.9 |
| C[Se]/C(=N\C(=O)c1sccc1Cl)NC(=O)c1sccc1Cl | 300 | > 100 | 31.2 | 4.9 | > 100 | > 100 | 4.81 | 28.5 | 90 | 0.69 | 4.02 | 8.67 | 0.97 | 7.03 | > 100 | 3.16 | 7.82 | 5.49 | 0.24 | 0.0059 |
| C[Se]/C(=N\C(=O)c1cc(-c2ccccc2)nc2ccccc12)NC(=O)c1cc(-c2ccccc2)nc2ccccc12 | 490 | > 100 | 7.52 | 460 | 90.7 | 90.7 | 5.8 | 30.6 | 73 | 4.54 | 10.1 | 65.4 | 3.97 | 40.2 | > 100 | 0.71 | 76.9 | 20.05 | 3.72 | 0.85 |
| C[Se]/C(=N\C(=O)c1ccco1)NC(=O)c1ccco1 | 30 | > 100 | 88.9 | 0.05 | > 100 | > 100 | 8.78 | > 100 | > 100 | 0.76 | 8.66 | > 100 | 0.36 | 56.7 | > 100 | 5.94 | 98.07 | 40.16 | 0.16 | 1 |
